Source: paper PMC9904295 (Drug Delivery, 2023)

Assays:
[1] = Toxicity evaluation after repeated dosing; format: in vivo; conditions: ICR mice
How it was run: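 Male ICR mice (17–18 g) were randomised into six groups (n = 10), with 5% glucose as control. Test compound was given i.v. every 3 days for five doses at 7.5 or 10 mg/kg (free form) or 7.5, 10 or 15 mg/kg drug-equivalent (nanoparticle). At the end, organs were harvested for viscera index, whole blood was taken for routine counts, and serum TP, ALB, UREA and Cr were measured. Data are mean ± SD, Student's t test.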

[2] = Pharmacokinetic study in rats, intravenous; format: in vivo, Sprague-Dawley rats; conditions: i.v., 5 mg/kg in OXA
How it was run: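 Twelve Sprague-Dawley rats (half male) were split into two groups and given one i.v. dose equivalent to 5 mg/kg. The free drug was prepared in 5% glucose. Retro-orbital blood was taken at 0.083–24 h and centrifuged at 12,000 rpm for 5 min. Plasma drug was measured by UPLC-MS/MS and total Pt by ICP-MS. Non-compartmental analysis gave AUC, Cmax, t1/2, MRT and CL; mean ± SD, n = 6.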

SW620 cells = experiment: In vivo antitumor efficacy in xenograft tumor-bearing mice; design: species or system BALB/c nude mice; conditions: xenograft tumor-bearing nude mice, i.v. once a week
How it was run: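 Male BALB/c nude mice (18–20 g) were inoculated with 3 × 10^6 SW620 cells at the right third fat pad. At tumors of about 100–200 mm3 they were randomised into six groups, with 5% glucose as control. Test compound was given i.v. by tail vein once a week for 4 weeks at 5 or 10 mg/kg (free form) or 5, 10 or 20 mg/kg (nanoparticle). Tumor volume (L × W × W/2) and body weight were measured three times weekly, and RTV = V/V0. Tumors were weighed at the end; n = 6, mean ± SD, Student's t test.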

[3] = analyte total Pt (ICP-MS) in plasma

In the case of `O=C1[O][Pt]2([NH][C@@H]3CCCC[C@H]3[NH]2)[O]C1=O` [OXA, oxaliplatin], the UREA ([1]; 10 mg/kg i.v. every 3 days for five times) was “significant decrease”, the “biochemical indexes (TP, ALB, UREA, Cr)” value ([1]; i.v. every 3 days for five times, except UREA at 10 mg/kg) was “No significant change” and the AUC0-t ([2]; analyte OXA in plasma) was 1940 ± 390 ng·h/mL. For the same compound, the “AUC0-∞” value ([2]; analyte OXA in plasma) was 2030 ± 550 ng·h/mL, the CL ([2]; analyte OXA in plasma) was 2,580 ± 560 mL/h/kg and the Cmax ([2]; analyte OXA in plasma) was 9580 ± 1420 ng/mL. The T1/2 ([2]; analyte OXA in plasma) was 0.16 ± 0.07 h, the Vz ([2]; analyte OXA in plasma) was 567 ± 70 mL/kg and the AUC0-t [2, 3] was 13000 ± 3440 ng·h/mL. For the same compound, the “AUC0-∞” value [2, 3] was 19980 ± 5650 ng·h/mL, the CL [2, 3] was 127.98 ± 36.2 mL/h/kg and the Cmax [2, 3] was 4760 ± 680 ng/mL. The T1/2 [2, 3] was 17.52 ± 0.52 h, the Vz [2, 3] was 3,220 ± 818 mL/kg and the “tumor growth inhibition, dose dependence” value (SW620 cells) was “dose-dependent tumor growth inhibition”.
